Legend:
[1] = test system: MV4;11 cells; test: MV4; type: cell-based; conditions: 24 h, CTG
[2] = biological target: recombinant DPP9 (Homo sapiens, UniProt Q86TI2); test: AP-AMC-based DPP9 substrate assay; type: biochemical; conditions: Supplementary Table 1
Method in brief: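 Recombinant DPP9 (1 nM) is dispensed into 384-well plates and test compound is added by pintool over a concentration series. Reaction starts with 25 μM AP-AMC. Cleavage is read as rising fluorescence (ex/em 380/460 nm) at 25 °C for 30 min.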

[3] = biological target: T1, PEPD (Homo sapiens, UniProt P12955); test: CETSA in THP-1 cell lysates; type: binding; conditions: 0.5, 5 μM
T1 sequence (P12955 1-493): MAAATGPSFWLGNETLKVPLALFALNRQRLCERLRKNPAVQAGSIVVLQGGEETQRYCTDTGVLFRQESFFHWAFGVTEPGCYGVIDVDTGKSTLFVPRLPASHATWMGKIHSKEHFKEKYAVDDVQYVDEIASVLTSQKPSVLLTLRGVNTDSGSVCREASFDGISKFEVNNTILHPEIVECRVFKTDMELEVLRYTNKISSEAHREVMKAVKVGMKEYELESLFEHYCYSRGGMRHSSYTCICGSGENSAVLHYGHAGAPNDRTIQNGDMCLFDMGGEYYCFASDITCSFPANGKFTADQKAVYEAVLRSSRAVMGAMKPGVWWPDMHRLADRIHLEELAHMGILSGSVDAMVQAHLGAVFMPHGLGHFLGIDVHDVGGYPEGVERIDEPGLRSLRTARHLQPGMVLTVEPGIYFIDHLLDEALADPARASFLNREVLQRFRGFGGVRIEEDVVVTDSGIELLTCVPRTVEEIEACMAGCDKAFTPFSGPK
Method in brief: (§1)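 THP-1 (Cas9) cell lysate is made by sonication and cleared at 10,000g for 10 min. It is exposed to test compound (0.5 or 5 μM) for 30 min, then heated 30 min at 40.6, 50.8, 60.1 or 70.9 °C. After spinning at 18,000g for 20 min, the soluble fraction is immunoblotted.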

[4] = biological target: NLRP1–DPP9 interaction (Homo sapiens, UniProt Q86TI2); test: DPP9 displacement from FLAG-NLRP1 on anti-FLAG beads; type: binding; conditions: VbP 10 μM; VP dipeptide 0.5, 5 mM; CQ31, CQ04 10 μM
[5] = biological target: T2, XPNPEP1 (Homo sapiens, UniProt Q9NQW7); test: XPNPEP1 enzymatic assay; type: biochemical; conditions: Supplementary Table 2
Method in brief: (§2)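 Enzymes are XPNPEP1 recombinant at 3.5 nM, or XPNPEP3 FLAG-immunoprecipitated after 48 h overexpression in HEK 293T. Each is treated with graded doses of test compound. H-Lys(abz)-Pro-Pro-pNA is added at 100 μM final, and fluorescence (ex/em 320/410 nm) is monitored for 30 min.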
Target sequence in this assay (Q9NQW7 whole entry, species assumed): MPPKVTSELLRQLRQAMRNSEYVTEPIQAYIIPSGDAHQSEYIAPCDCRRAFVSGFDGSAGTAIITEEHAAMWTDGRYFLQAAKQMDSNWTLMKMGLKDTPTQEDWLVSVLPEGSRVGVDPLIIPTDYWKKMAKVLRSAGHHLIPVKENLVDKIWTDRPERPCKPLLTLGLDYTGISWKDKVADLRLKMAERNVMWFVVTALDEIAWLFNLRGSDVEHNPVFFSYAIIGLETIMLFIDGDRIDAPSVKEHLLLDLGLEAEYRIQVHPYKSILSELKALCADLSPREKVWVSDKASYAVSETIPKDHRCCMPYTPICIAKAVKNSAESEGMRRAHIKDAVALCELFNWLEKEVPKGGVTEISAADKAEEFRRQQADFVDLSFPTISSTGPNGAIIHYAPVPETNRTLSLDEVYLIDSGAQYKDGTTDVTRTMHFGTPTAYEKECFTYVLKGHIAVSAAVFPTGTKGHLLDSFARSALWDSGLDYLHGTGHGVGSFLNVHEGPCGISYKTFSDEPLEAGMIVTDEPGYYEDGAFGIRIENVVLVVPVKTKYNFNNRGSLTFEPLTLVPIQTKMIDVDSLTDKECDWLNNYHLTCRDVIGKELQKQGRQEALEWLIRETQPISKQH

[6] = biological target: NPEPPS (Homo sapiens, UniProt P55786); test: CETSA in HEK 293T lysates; type: binding; conditions: 10 μM
Method in brief: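 HEK 293T cells homogenised by sonication; debris cleared at 10,000g for 10 min. Clarified lysate incubated 30 min with test compound, then heated 30 min at a series of set temperatures between 38.7 and 70.9 °C. Aggregates pelleted at 18,000g for 20 min; soluble target in supernatant detected by immunoblotting.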

[7] = biological target: T3, prolidase (PEPD) (Homo sapiens, UniProt P12955); test: Prolidase activity; type: biochemical; conditions: dose-dependent
T3 sequence (P12955 1-493): T1 sequence (P12955 1-493)
Method in brief: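 THP-1 lysates are normalised to 5 mg ml−1 and incubated with Ala-Pro dipeptide (40 μM final) and test compound at varying doses. Released alanine is quantified as increasing resorufin fluorescence (535/587 nm) at 25 °C using an L-alanine detection kit.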

[8] = biological target: T1, PEPD; test: CETSA in HEK 293T lysates; type: binding; conditions: 10 μM
Method in brief: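 HEK 293T cells are sonicated and cleared at 10,000g for 10 min. Clarified lysate is incubated with test compound (10 μM) for 30 min, then heated for 30 min at a temperature series. Aggregates are pelleted at 18,000g for 20 min, and the soluble supernatant is immunoblotted for the target.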

[9] = biological target: T4, XPNPEP3 (Homo sapiens, UniProt Q9NQH7); test: CETSA in THP-1 cell lysates; type: binding
Method in brief: as §1

[10] = biological target: T1, PEPD; test: PEPD assay; type: biochemical
Method in brief: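 His-tagged human PEPD is expressed in E. coli Rosetta DE3 (IPTG, 4 h, 37 °C) and purified on TALON resin. Enzyme at 50 nM is mixed with Ala-Pro (40 μM final) and test compound. Liberated alanine is measured fluorometrically (resorufin, ex/em 535/587 nm) at 25 °C with an L-alanine assay kit.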

[11] = biological target: T4, XPNPEP3; test: XPNPEP3 enzymatic assay; type: biochemical; conditions: Supplementary Table 2
Method in brief: as §2

[12] = biological target: T2, XPNPEP1; test: CETSA in THP-1 cell lysates; type: binding; conditions: 0.5, 5 μM
Method in brief: as §1
Target sequence in this assay (Q9NQW7 whole entry): as the sequence (Q9NQW7 whole entry, species assumed) above

[13] = test system: bestatin-sensitive aminopeptidases; test: Recombinant aminopeptidase AMC reporter assays; type: biochemical; conditions: Supplementary Table 1
Method in brief: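 Recombinant enzymes are incubated with test compound over a concentration range, then AMC substrate is added. Enzyme and substrate pairs: RNPEP 1.4 nM with 200 μM R-AMC; DPP3 0.6 nM with 100 μM RR-AMC; LTA4H 114.3 nM with 400 μM R-AMC; NPEPPS 1 nM with 10 μM L-AMC; ANPEP 1.2 nM with 100 μM A-AMC. Fluorescence (380/460 nm) is recorded at 25 °C for 30 min.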

Sequence of recombinant DPP9 (Q86TI2 whole entry, species assumed): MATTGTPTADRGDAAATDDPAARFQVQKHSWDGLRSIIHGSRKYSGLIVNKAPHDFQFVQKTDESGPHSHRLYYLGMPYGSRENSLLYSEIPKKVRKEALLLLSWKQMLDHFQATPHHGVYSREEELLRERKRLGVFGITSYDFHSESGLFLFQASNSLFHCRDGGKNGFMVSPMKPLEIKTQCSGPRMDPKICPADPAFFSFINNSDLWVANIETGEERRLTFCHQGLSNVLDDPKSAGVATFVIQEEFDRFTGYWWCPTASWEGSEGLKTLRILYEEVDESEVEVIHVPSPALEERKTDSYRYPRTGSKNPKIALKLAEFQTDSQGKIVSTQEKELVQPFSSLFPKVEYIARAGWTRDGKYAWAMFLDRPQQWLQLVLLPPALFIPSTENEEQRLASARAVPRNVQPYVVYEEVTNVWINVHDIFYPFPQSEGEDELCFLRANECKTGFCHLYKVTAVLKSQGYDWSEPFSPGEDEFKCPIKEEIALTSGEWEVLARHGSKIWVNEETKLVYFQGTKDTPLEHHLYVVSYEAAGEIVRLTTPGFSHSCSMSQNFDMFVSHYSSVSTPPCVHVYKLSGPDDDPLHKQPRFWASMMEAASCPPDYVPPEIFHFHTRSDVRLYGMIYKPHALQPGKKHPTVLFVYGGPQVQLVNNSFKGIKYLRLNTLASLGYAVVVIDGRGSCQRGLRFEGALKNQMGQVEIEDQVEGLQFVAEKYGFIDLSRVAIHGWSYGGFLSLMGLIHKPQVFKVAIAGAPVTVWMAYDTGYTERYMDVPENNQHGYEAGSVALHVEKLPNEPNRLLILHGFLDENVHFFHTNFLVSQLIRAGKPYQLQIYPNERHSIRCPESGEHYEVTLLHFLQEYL
Sequence of NLRP1–DPP9 interaction (Q86TI2 whole entry): as the sequence (Q86TI2 whole entry, species assumed) above
Sequence of NPEPPS (P55786 whole entry): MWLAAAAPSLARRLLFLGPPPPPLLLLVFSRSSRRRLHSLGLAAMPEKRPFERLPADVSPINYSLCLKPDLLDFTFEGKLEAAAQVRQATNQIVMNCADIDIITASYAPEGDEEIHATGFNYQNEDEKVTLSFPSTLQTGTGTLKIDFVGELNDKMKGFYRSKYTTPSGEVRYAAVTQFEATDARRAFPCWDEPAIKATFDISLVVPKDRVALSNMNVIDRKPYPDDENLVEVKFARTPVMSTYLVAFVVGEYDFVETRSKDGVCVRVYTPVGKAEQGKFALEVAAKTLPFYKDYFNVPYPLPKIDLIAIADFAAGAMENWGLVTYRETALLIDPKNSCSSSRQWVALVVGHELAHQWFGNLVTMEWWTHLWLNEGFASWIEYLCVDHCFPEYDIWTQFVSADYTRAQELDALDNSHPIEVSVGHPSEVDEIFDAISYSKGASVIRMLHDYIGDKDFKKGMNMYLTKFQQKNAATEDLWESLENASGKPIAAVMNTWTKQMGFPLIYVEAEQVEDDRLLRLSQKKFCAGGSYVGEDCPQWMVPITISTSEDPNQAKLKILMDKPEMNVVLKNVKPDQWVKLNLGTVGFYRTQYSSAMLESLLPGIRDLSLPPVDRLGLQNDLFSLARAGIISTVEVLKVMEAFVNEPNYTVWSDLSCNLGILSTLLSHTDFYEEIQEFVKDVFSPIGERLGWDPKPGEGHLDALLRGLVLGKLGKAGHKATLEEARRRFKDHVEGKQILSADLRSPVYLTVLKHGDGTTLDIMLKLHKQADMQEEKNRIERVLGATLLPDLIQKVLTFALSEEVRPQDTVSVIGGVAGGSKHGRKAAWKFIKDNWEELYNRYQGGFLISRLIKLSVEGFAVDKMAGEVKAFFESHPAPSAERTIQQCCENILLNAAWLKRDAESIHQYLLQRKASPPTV

direct DPP9 (DPP8/9) inhibition [2]: did not inhibit
thermal stabilization of PEPD [3]: stabilize both PEPD and XPNPEP1
inhibition of XPNPEP1 enzymatic activity [5]: inhibits XPNPEP1 enzymatic activity
prolidase activity (Ala-Pro dipeptide cleavage) in THP-1 cell lysates [7]: completely blocked prolidase activity
thermal stabilization of PEPD [8]: stabilized PEPD
thermal stabilization of XPNPEP3 [9]: slightly stabilized XPNPEP3
IC50 [10]: 160 nM
inhibition of XPNPEP3 in an enzymatic assay [11]: inhibited XPNPEP3
thermal stabilization of XPNPEP1 [12]: stabilize both PEPD and XPNPEP1
inhibition of bestatin-sensitive aminopeptidases [13]: did not inhibit
Compound: CC(C)C[C@@H](N)C(O)C(=O)N1CCC[C@H]1C(=O)O (stereo partly drawn) [CQ04, (2S,3R)-3-amino-2-hydroxy-5-methyl-hexanoyl-proline]
cytotoxicity in CASP1−/− MV4;11 cells ([1]; CASP1−/−): not cytotoxic
cytotoxicity in WT MV4;11 cells ([1]; WT): not cytotoxic
disruption of NLRP1–DPP9 interaction (DPP9 elution) [4]: had no impact on the NLRP1 ternary complex
thermal stabilization of NPEPPS [6]: nor the bestatin-sensitive aminopeptidase NPEPPS

Source: PMC9179932 (Nature chemical biology, 2022)
